# pKi: −log10 of the molar value. Several values for one entry are separate records, joined by “and”; a condition that tells them apart may be missing. Equal entries are not always repeated.
# Columns and labels:
# Acetylcholinesterase = Acetylcholinesterase (Homo sapiens, UniProt P22303); assay: Inhibition of 1 mM acetylthiocholine (AcTCh) binding to human Acetylcholinesterase
# In short: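 Human acetylcholinesterase from a commercial supplier, assayed with 1 mM acetylthiocholine as substrate.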
# Cocaine esterase = molecular target: T1, Cocaine esterase (Homo sapiens, UniProt O00748); assay: Inhibition constant against human intestinal carboxylesterase (hiCE) expressed in Sf21 cells using 3 mM o-NPA
# T1 sequence (O00748 whole entry): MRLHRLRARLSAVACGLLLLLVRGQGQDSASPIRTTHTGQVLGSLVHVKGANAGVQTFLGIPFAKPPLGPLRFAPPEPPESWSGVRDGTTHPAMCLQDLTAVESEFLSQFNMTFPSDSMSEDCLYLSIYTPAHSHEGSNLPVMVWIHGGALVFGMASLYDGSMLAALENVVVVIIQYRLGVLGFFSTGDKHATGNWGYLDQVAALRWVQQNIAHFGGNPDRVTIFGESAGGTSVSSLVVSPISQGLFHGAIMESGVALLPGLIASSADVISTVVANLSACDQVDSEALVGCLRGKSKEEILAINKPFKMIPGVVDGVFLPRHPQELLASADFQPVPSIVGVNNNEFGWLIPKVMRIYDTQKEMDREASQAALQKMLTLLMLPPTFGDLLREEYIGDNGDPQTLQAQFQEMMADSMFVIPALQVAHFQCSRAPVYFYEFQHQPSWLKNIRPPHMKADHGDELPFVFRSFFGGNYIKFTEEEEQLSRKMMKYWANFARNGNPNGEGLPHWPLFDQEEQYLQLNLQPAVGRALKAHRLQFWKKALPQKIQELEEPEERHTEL
# Liver carboxylesterase 1 = molecular target: T2, Liver carboxylesterase 1 (Homo sapiens, UniProt P23141); assay: Inhibition constant against human liver carboxylesterase (hCE1) expressed in Sf21 cells using 3 mM o-NPA; type: cell-based, Oryctolagus cuniculus
# T2 sequence (P23141 whole entry): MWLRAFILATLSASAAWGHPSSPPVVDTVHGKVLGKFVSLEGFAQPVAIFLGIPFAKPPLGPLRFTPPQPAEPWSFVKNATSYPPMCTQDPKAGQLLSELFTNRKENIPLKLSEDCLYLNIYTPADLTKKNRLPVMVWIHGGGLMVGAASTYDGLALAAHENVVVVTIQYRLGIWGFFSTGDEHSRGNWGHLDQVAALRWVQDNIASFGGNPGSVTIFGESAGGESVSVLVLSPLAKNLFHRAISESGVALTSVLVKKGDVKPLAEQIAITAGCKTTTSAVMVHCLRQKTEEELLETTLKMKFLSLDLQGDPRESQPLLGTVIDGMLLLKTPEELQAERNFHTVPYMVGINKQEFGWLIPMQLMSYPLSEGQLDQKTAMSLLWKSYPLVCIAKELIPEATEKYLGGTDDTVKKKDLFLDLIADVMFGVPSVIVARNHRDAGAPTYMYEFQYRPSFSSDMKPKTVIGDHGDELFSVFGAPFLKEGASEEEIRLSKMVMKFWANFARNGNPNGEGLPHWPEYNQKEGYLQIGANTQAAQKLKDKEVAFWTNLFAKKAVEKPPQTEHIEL
# [1] = Inhibition constant against rabbit liver carboxylesterase (rCE) expressed in Sf21 cells using 3 mM o-NPA; design: species or system Oryctolagus cuniculus
# Acetylcholinesterase, sequence (P22303 whole entry): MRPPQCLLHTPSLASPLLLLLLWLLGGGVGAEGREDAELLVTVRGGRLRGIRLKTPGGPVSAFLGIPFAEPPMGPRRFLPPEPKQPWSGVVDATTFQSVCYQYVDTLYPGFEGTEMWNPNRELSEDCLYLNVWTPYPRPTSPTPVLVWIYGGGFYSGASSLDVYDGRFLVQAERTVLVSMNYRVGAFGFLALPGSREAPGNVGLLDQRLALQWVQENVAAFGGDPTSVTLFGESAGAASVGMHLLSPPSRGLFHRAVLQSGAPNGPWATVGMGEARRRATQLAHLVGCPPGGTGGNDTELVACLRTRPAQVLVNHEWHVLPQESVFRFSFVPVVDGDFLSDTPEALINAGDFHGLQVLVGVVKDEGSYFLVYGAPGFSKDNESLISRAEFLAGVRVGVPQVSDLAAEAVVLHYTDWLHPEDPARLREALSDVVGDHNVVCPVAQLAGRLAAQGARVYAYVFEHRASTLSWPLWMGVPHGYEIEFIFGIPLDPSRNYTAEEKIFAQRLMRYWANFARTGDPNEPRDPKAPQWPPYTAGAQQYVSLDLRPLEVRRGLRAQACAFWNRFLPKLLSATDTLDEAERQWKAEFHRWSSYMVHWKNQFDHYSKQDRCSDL
SMILES,pKi (Acetylcholinesterase),pKi (Cocaine esterase),pKi (Liver carboxylesterase 1),pKi (Liver carboxylesterase 1; sf21),pKi [1]
O=C(C(=O)c1ccsc1)c1ccsc1,< 4.00,5.18,6.44 and 5.62,,
O=C(C(=O)c1ccc(Br)s1)c1ccc(Br)s1,< 4.00,,,,
O=C(C(=O)c1cccs1)c1cccs1,< 4.00,5.98,6.67 and 6.06,,
O=C(C(=O)c1ccco1)c1ccco1,< 4.00,5.10,5.93 and 5.07,,
O=C(c1cccs1)C(O)c1cccs1 (stereo not drawn),< 4.00,5.25,5.78 and 5.34,,
O=C(C(=O)c1cc(Br)cs1)c1cc(Br)cs1,< 4.00,7.24,,,
O=C(C(=O)c1ccccn1)c1ccccn1,< 4.00,,6.90 and 6.32,,
O=C(c1ccco1)C(O)c1ccco1 (stereo not drawn),< 4.00,< 4.00,< 4.00,< 4.00,
O=C(C(=O)c1ccc2ccccc2c1)c1ccc2ccccc2c1,,,6.59,,8.98
